Assay results taken from ChEMBL document CHEMBL4000256, “Light-Regulated NO Release as a Novel Strategy To Overcome Doxorubicin Multidrug Resistance” (ACS Med Chem Lett, 2017).
Active and inactive are the calls of the source. The rule behind the calls is not given here.

Key:
M14 [1] = assay: Dark toxicity in human M14 cells assessed as increase in LDH release at 5 uM measured after 20 mins by spectrophotometric method; format: cell-based; conditions: m14, 20 min
Outline: (§1)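 Cells (M14 melanoma, human fibroblasts or rat H9c2 cardiomyocytes) kept 20 min at room temperature in PBS in the dark, with 5 μM compound, given alone or with equimolar 5 μM doxorubicin. Cytotoxicity read as extracellular LDH release. Triplicate measurements, n = 3.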

H9c2 [2] = assay: Cytotoxicity against 7 mW/cm'2 irradiated rat H9c2 cells at 5 uM coadministered with DOX measured after 20 mins by spectrophotometric method; format: cell-based; conditions: h9c2, 20 min
Outline: (§2)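 Cells (M14 melanoma, human fibroblasts or rat H9c2 cardiomyocytes) kept 20 min at room temperature in PBS under 400 nm light (7 mW/cm2), alone or with 5 μM compound, given alone or with equimolar 5 μM doxorubicin. Damage read as extracellular LDH release. Triplicate measurements, n = 3.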

H9c2 [3] = assay: Dark toxicity against rat H9c2 cells at 5 uM measured after 20 mins co-incubated with doxorubicin by spectrophotometric method; format: cell-based; conditions: h9c2, 20 min; outline: as §1
M14 [4] = assay: Cytotoxicity against 7 mW/cm'2 irradiated human M14 cells assessed as increase in LDH release at 5 uM coadministered with DOX measured after 20 mins by spectrophotometric method; format: functional, cell-based; outline: as §2
Fibroblast = assay: Dark toxicity against human fibroblasts at 5 uM measured after 20 mins co-incubated with doxorubicin by spectrophotometric method; format: cell-based; outline: as §1
Homo sapiens [5] = organism: Homo sapiens; assay: Inhibition of Pgp in 7 mW/cm'2 irradiated human M14 cells assessed as nitration of tyrosine in pgp at 5 uM measured after 20 mins in presence of doxorubicin by immunoblotting
Outline: (§3)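 M14 melanoma cells held 20 min at room temperature in PBS under 400 nm light (7 mW/cm2) with 5 μM compound, alone or with equimolar doxorubicin. Nitrated ABC transporters (Pgp, MRP1, MRP4, BCRP) detected by immunoblot.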

[6] = biological target: Multidrug resistance-associated protein 1 (Homo sapiens, UniProt P33527); assay: Inhibition of MRP1 in 7 mW/cm'2 irradiated human M14 cells assessed as nitration of tyrosine in MRP1 at 5 uM measured after 20 mins in presence of doxorubicin by immunoblotting; outline: as §3
[7] = biological target: T1, ATP-binding cassette sub-family C member 4 (Homo sapiens, UniProt O15439); assay: Inhibition of MRP4 in 7 mW/cm'2 irradiated human M14 cells assessed as nitration of tyrosine in MRP4 at 5 uM measured after 20 mins in presence of doxorubicin by immunoblotting; outline: as §3
T1 sequence (O15439 whole entry): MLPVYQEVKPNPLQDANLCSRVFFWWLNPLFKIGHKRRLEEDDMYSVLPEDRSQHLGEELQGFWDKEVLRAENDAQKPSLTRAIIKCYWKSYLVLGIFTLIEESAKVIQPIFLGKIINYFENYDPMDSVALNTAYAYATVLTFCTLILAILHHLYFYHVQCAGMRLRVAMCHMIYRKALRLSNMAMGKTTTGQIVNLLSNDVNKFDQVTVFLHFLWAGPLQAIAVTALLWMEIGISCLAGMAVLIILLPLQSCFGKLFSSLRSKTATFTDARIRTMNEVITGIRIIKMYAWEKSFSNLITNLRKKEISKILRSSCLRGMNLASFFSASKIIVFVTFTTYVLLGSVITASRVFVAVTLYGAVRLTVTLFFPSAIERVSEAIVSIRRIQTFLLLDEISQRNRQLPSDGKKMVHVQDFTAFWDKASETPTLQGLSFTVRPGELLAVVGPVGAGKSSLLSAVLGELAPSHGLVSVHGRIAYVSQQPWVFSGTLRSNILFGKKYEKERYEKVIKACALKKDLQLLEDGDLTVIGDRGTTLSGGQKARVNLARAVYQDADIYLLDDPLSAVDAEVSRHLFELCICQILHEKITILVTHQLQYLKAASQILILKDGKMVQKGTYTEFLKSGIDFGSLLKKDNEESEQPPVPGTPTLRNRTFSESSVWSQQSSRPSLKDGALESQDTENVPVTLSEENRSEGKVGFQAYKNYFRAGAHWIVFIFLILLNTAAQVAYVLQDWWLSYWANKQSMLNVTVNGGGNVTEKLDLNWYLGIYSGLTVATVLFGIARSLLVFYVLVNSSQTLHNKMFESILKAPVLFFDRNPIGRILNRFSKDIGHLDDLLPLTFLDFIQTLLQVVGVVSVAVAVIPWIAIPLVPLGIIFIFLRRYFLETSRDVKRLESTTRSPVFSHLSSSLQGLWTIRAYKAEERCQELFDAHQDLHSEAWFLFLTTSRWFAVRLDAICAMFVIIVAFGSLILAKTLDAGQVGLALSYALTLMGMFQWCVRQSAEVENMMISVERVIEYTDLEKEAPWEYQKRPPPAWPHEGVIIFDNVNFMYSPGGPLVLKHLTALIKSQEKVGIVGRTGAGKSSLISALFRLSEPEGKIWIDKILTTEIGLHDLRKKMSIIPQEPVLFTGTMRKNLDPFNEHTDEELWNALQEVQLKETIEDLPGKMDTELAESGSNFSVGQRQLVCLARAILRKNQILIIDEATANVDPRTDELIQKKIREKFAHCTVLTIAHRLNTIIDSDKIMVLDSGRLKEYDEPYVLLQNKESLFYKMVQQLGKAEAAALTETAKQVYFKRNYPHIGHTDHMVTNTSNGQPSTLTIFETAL

Homo sapiens [8] = organism: Homo sapiens; assay: […] in 7 mW/cm'2 irradiated human M14 cells assessed as increase in LDH release at 5 uM measured after 20 mins by spectrophotometric method
[9] = Stability in pH 7.4 PBS irradiated with 7 mW/cm2 light assessed as bleaching in NOP1 band at 10 uM up to 60 mins in presence of calf thymus DNA by absorption spectrum method; format: physicochemical; conditions: buffer, pH 7.4, 1 h
Outline: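 Absorption spectra recorded after 0, 30, 40, 50 and 60 min irradiation at λexc 405 nm. Solution at 10 μM with 18 μM ct-DNA in PBS (pH 7.4, 10 mM, 3% DMSO).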

[10] = Solubility of the compound in PBS with 3% DMSO; format: physicochemical; conditions: buffer

Chain of Multidrug resistance-associated protein 1 (P33527 whole entry): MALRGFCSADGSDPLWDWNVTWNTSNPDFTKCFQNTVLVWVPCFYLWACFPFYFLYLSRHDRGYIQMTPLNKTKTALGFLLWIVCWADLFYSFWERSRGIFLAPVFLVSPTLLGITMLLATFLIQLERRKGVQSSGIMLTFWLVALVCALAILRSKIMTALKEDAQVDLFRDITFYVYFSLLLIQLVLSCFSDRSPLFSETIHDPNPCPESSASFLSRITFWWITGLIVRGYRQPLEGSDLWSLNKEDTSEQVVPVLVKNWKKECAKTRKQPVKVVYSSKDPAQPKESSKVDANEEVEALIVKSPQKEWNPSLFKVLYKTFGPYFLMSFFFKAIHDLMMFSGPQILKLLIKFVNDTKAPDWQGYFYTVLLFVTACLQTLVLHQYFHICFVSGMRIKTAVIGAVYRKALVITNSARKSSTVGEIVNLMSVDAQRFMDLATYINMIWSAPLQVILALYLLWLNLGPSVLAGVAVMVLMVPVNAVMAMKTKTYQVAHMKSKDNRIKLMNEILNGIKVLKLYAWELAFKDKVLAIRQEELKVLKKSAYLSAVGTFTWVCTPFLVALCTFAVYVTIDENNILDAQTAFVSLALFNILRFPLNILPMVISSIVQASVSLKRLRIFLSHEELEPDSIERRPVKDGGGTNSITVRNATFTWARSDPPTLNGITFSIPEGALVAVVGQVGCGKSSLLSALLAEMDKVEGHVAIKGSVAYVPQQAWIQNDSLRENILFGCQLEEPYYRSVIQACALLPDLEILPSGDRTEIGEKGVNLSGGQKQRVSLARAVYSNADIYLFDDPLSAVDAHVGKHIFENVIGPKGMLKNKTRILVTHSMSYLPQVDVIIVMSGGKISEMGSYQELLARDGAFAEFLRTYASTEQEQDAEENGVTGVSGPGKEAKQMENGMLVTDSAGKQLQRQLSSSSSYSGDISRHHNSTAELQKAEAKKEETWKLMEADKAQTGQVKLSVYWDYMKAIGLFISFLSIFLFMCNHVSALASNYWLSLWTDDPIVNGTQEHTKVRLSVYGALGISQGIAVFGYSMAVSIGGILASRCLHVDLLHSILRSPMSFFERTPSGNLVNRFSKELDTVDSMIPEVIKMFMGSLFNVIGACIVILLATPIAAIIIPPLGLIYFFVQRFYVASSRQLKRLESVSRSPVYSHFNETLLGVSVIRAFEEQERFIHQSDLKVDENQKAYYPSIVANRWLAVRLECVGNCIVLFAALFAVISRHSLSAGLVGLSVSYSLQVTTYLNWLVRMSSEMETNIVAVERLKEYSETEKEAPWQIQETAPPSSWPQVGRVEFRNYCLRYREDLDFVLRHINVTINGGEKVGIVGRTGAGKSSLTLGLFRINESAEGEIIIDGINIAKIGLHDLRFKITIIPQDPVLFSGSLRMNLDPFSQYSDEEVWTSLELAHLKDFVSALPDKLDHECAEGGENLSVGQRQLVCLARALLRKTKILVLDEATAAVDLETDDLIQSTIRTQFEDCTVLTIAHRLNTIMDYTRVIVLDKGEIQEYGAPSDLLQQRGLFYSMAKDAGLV

SMILES | Activity (M14 [1]) | Activity (H9c2 [2]) | Activity (H9c2 [3]) | Activity (M14 [4]) | Activity (Fibroblast) | inhibition (Homo sapiens [5]) | inhibition (INH) [6] | inhibition (INH) [7] | inhibition (Homo sapiens [8]) | Stability [9] | solubility [10]
NCCCNc1ccc([N+](=O)[O-])c(C(F)(F)F)c1 | Non-Toxic | Non-Toxic | Non-Toxic | Active | Non-Toxic | Active | Active | Active |  |  | 
COc1cccc2c1C(=O)c1c(O)c3c(c(O)c1C2=O)C[C@@](O)(C(=O)COC(=O)c1ccc(C(=O)NCCCNc2ccc([N+](=O)[O-])c(C(F)(F)F)c2)cc1)C[C@@H]3O[C@H]1C[C@H](N)[C@H](O)[C@H](C)O1.Cl |  |  |  |  |  |  |  |  | Active | Stable | Soluble
